{"data": "Results from different studies", "ADRA2C": "Alpha-2C adrenergic receptor (ADRA2C, Homo sapiens, UniProt P18825)", "Fibroblast growth factor 14": "Fibroblast growth factor 14 (Homo sapiens, UniProt Q92915)", "MAPK14": "Mitogen-activated protein kinase 14 (MAPK14, Homo sapiens, UniProt Q16539)", "PLEKHA3": "PLEKHA3 (Homo sapiens, UniProt Q9HB20)", "note": "Protocols differ between the studies behind these lines. pIC50, pKd, pKi: −log10 of the molar value."}
{"SMILES": "Cc1cc(Oc2ncccc2CN2CCN(c3cccc(F)c3)CC2)ccc1-c1c(C)c(=O)[nH]c(=O)n1C", "target": "ADRA2C", "effect on": "ligand displacement", "method": "radioligand", "measurement": "pKi", "result": 7.70}
{"SMILES": "Cc1cccc(NC(=O)Cn2cc(CO)c3ccccc32)c1", "target": "Fibroblast growth factor 14", "effect on": "binding", "method": "SPR", "measurement": "pKd", "result": 5.72}
{"SMILES": "C[C@H](Cc1ccc(O)c(O)c1)[C@@H](C)Cc1ccc(O)c(O)c1", "target": "pyrD (Pseudomonas aeruginosa, UniProt Q9HZF8)", "effect on": "binding", "method": "ITC", "measurement": "pKd", "result": 5.12}
{"SMILES": "c1coc(-c2n[nH]cc2-c2ccnc3ccccc23)c1", "target": "MAPK14", "effect on": "enzyme activity", "action": "inhibitor", "method": "ADP detection", "measurement": "pIC50", "result": 5.74}
{"SMILES": "COc1nc(-c2cccc(-c3ccccc3)c2C)ccc1CNCCNC(=O)CCCCCCCCCCC(=O)N1CCN(CCNC(=O)c2cc3c(=O)n4cccc(C)c4nc3n(CCc3cccs3)c2=N)CC1", "target": "Programmed cell death 1 ligand 1 (Cd274, Mus musculus, UniProt Q9EP73)", "effect on": "binding", "method": "BLI", "measurement": "pKd", "result": 6.20}
{"SMILES": "CCOc1ccc(C(=O)CC(SCc2ccc(OC)cc2)C(=O)O)cc1 (stereo not drawn)", "target": "PLEKHA3", "effect on": "ligand displacement", "method": "FP", "measurement": "pKi", "result": 4.57}
{"SMILES": "Cn1cc(-c2ccnc3ccccc23)c(-c2ccccn2)n1", "target": "MAPK14", "effect on": "enzyme activity", "action": "inhibitor", "method": "ADP detection", "measurement": "pIC50", "result": 5.03}
{"SMILES": "CC(=O)Nc1ccc(S(=O)(=O)N2CCN(CC(O)COc3ccc4ccccc4c3)CC2)cc1 (stereo not drawn)", "target": "Fibroblast growth factor 14", "effect on": "binding", "method": "SPR", "measurement": "pKd", "result": 5.07}
{"SMILES": "Cc1cc(Oc2ncccc2CN2CCN(c3ccccc3C#N)CC2)ccc1-c1c(C)c(=O)[nH]c(=O)n1C", "target": "ADRA2C", "effect on": "ligand displacement", "method": "radioligand", "measurement": "pKi", "result": 7.25}
{"SMILES": "CCOc1ccc(C(=O)CC(SCc2ccc(F)cc2)C(=O)O)cc1 (stereo not drawn)", "target": "PLEKHA3", "effect on": "ligand displacement", "method": "FP", "measurement": "pKi", "result": 4.86}
{"SMILES": "O=c1cc(-c2ccc([N+](=O)[O-])cc2)[nH]c2c(-c3ccc(Cl)cc3)c(Cc3ccccc3)nn12", "target": "Fibroblast growth factor 14", "effect on": "binding", "method": "SPR", "measurement": "pKd", "result": 6.03}
{"SMILES": "CCOc1ccc(-c2cc(C(=O)O)c(-c3ccc(Cl)cc3)o2)cc1", "target": "PLEKHA3", "effect on": "ligand displacement", "method": "FP", "measurement": "pKi", "result": 6.26}
{"SMILES": "Cc1cc(Oc2ncccc2CN2CCN(c3ccc(Br)cc3)CC2)ccc1-c1c(C)c(=O)[nH]c(=O)n1C", "target": "ADRA2C", "effect on": "ligand displacement", "method": "radioligand", "measurement": "pKi", "result": 7.12}
{"SMILES": "CCOc1ccc(C(=O)CC(SCc2ccc(Cl)cc2)C(=O)O)cc1OCC (stereo not drawn)", "target": "PLEKHA3", "effect on": "ligand displacement", "method": "FP", "measurement": "pKi", "result": 5.17}
{"SMILES": "Cc1cc(Oc2ncccc2CN2CCN(c3ccccc3)CC2)ccc1-c1c(C)c(=O)[nH]c(=O)n1C", "target": "ADRA2C", "effect on": "ligand displacement", "method": "radioligand", "measurement": "pKi", "result": 7.94}
